A short description of assay [1]: Dopamine receptor binding affinity by displacing the radioligand [3H]-dopamine from dopamine receptor. More on the design: species or system Bos taurus. The procedure, abridged: (§1)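 Radioligand displacement was run on membrane fractions from calf caudate nucleus, with [3H]DA or [3H]spiroperidol as the labelled ligand.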
Assay [2] can be described thus: Dopamine receptor binding affinity by displacing the radioligand [3H]spiroperidol from dopamine receptor. More on the design: species or system Bos taurus. The procedure, abridged:
as §1

In assay [3] the target is T1, Dopamine receptor (Rattus norvegicus) (UniProt P25115+P19020+P30729+P18901+P61169). Kind of assay: Evaluation for contralateral turning in 6-hydroxy-dopamine-lesioned rats administered intraperitoneally at the dose 1 mg/kg total turnings. The class given is functional, organism-based. On the set-up: dose 1 mg/kg. In outline: (§2)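 Rats carrying a unilateral lesion of the nigrostriatal pathway were scored for induced turning toward the side contralateral to the lesion, using an Ungerstedt-type rotation procedure.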

For assay [4], the target named is T1, Dopamine receptor (Rattus norvegicus). Kind of assay: Evaluation for contralateral turning in 6-hydroxy-dopamine-lesioned rats administered intraperitoneally at the dose 1 mg/kg duration. The assay is classed as functional, organism-based. More on the design: dose 1 mg/kg. In outline:
as §2

Assay [5] shares this target. Put plainly: Evaluation for contralateral turning in 6-hydroxy-dopamine-lesioned rats administered intraperitoneally at the dose 1 mg/kg Maximum intensity (turnings/min). On the set-up: dose 1 mg/kg. The class given is functional, organism-based. In outline:
as §2

For assay [6], the system named is Rattus norvegicus. Put plainly: Compound was evaluated for the contralateral turning in 6-hydroxy-dopamine-lesioned rats administered intraperitoneally at the dose 1 mg/kg. The class given is functional. The note with it: route intraperitoneal. The procedure, abridged: as §2

Each structure is given as a SMILES string.

For `CN(CCCC#N)C1CCc2c(O)cccc2C1` (stereo not drawn), the IC50 in assay [1] was found to be 500 nM; in assay [2] it was 3500 nM. Moreover, the Total turnings in assay [3] is less than 150.

On to `CCCN(CCCCl)C1CCc2c(O)cccc2C1` (stereo not drawn), for which the IC50 amounted to 46 nM in assay [1] and 1020 nM in assay [2]. Also, the Duration in assay [4] stood at 7 h. Also, the Max intensity in assay [5] is 12.5 turns min-1. Besides, the Total turnings in assay [3] was determined as 2660.

Consider `C=CCCCN(CCC)C1CCc2c(O)cccc2C1` (stereo not drawn), for which the results for the IC50 in assay [1] and in assay [2] were 48 nM and 400 nM, respectively. Moreover, the Duration in assay [4] was determined as 7 h. Besides, the Max intensity in assay [5] came to 7.7 turns min-1. In assay [3], this compound showed a Total turnings of 1740.

For the compound `CCCN(CCCC#N)C1CCc2c(O)cccc2C1` (single isomer, unassigned; (+)), the IC50 in assay [1] came out at 490 nM; in assay [2] it was 3500 nM.

As to `CN1C[C@@H](CC#N)C[C@@H]2c3cccc4[nH]cc(c34)C[C@H]21` [DELERGOTRILE], the IC50 was determined as 265 nM in assay [1] and 520 nM in assay [2]. In assay [4], the Duration is greater than 7 h. Also, the Max intensity in assay [5] turned out to be 14.4 turns min-1. The Total turnings in assay [3] stood at 2610.

Regarding `CCCN(CCc1ccccc1)C1CCc2c(O)cccc2C1` (stereo not drawn), the values for the concentration for half-maximal inhibition (IC50) in assay [1] and in assay [2] were 40 nM and 180 nM, respectively. The compound also registered a Duration in assay [4] of 6 h. The compound also came in with a Max intensity in assay [5] of 8.7 turns min-1. In assay [3], this compound displayed a Total turnings of 1520.

Consider `CCCN1C[C@H](CSC)C[C@@H]2c3cccc4[nH]cc(c34)C[C@H]21` [PERGOLIDE], for which the results for the IC50 in assay [1] and in assay [2] were 18 nM and 145 nM, respectively. Further, in assay [4], the Duration was greater than 7 h. Moreover, the Max intensity in assay [5] worked out at 9.7 turns min-1. For the same compound, in assay [3], the Total turnings came out at 1800.

On to `CCCN(CCCS(C)(=O)=O)C1CCc2c(O)cccc2C1` (stereo not drawn), for which, in assay [1], the IC50 is 110 nM. This compound returned an IC50 in assay [2] of 1860 nM. In assay [6], this compound had a Duration of 1 h, a Max intensity of 5.7 turns min-1 and a Total turnings of 531.

For the compound `CCN(CC)S(=O)(=O)N[C@H]1C[C@@H]2c3cccc4[nH]cc(c34)C[C@H]2N(C)C1` [ETISULERGINE], the half-inhibitory concentration (IC50) in assay [1] came to 120 nM. In addition, the IC50 in assay [2] was 25 nM. For the same compound, in assay [6], the Duration was greater than 7 h, the Max intensity is 11.8 turns min-1 and the Total turnings was 3688.

In assay [4], `CCCN(CCCC#N)C1CCc2c(O)cccc2C1` (stereo in doubt; (-)-3) [listing 1 of 2 here] yielded a Duration of 6 h. Besides, in assay [5], the Max intensity is 12 turns min-1. Also, in assay [3], the Total turnings is 3260.

Compound `CCCN(CCCSC)C1CCc2c(O)cccc2C1` (single isomer, unassigned; (-)) [listing 1 of 2 here] returned a Duration in assay [4] of 7 h. In assay [5], this compound had a Max intensity of 15.2 turns min-1. Also, in assay [3], the Total turnings amounted to 3590.

Turning to `CCCN(CCCC#N)C1CCc2c(O)cccc2C1` (stereo in doubt; 3) [listing 1 of 2 here], the IC50 in assay [1] came to 35 nM; in assay [2] it was 790 nM.

With `CCCN(CCCOC)C1CCc2c(O)cccc2C1` (stereo not drawn), the results for the IC50 in assay [1] and in assay [2] were 150 nM and 2200 nM, respectively. The compound also came in with a Duration in assay [4] of 2 h. In assay [5], this compound came in with a Max intensity of 7.4 turns min-1. The same compound returned a Total turnings in assay [3] of 347.

Consider `CCCN(CCC#N)C1CCc2c(O)cccc2C1` (stereo not drawn), for which the IC50 in assay [1] came to 130 nM; in assay [2], 7500 nM. Further, the Total turnings in assay [3] was less than 150.

With `CCCN(CCC)C1CCc2c(O)cccc2C1` (stereo not drawn) [5-OH-DPAT], the results for the 50% inhibitory concentration (IC50) in assay [1] and in assay [2] were 49 nM and 1350 nM, respectively. The Duration in assay [4] came to 6 h. The compound further showed a Max intensity in assay [5] of 22.7 turns min-1. The compound also yielded a Total turnings in assay [3] of 2540.

For `CCCN(CCCNC(=O)OCC)C1CCc2c(O)cccc2C1` (stereo not drawn), in assay [1], the concentration for half-maximal inhibition (IC50) is 77 nM. The same compound gave a concentration for half-maximal inhibition (IC50) in assay [2] of 525 nM. For the same compound, in assay [6], the Duration stood at 5 h, the Max intensity was 10.4 turns min-1 and the Total turnings was 1216.

With `CCCN(CCCNS(=O)(=O)N(C)C)C1CCc2c(O)cccc2C1` (stereo not drawn), the IC50 in assay [1] amounted to 100 nM. Moreover, the IC50 in assay [2] was found to be 370 nM. In assay [6], this compound registered a Duration of 4 h, a Max intensity of 7.6 turns min-1 and a Total turnings of 857.

On to `CCCN(CCCc1ccccc1)C1CCc2c(O)cccc2C1` (stereo not drawn), for which the 50% inhibitory concentration (IC50) worked out at 48 nM in assay [1] and 140 nM in assay [2]. Also, the Duration in assay [4] was determined as 5 h. In assay [5], the Max intensity came out at 6.6 turns min-1. The compound also displayed a Total turnings in assay [3] of 656.

As for `CCN(CCCC#N)C1CCc2c(O)cccc2C1` (stereo not drawn), the values for the IC50 in assay [1] and in assay [2] were 68 nM and 920 nM, respectively. In assay [3], this compound showed a Total turnings of less than 150.

Take `CCCN(CCCN=[N+]=[N-])C1CCc2c(O)cccc2C1` (stereo not drawn): the half-inhibitory concentration (IC50) is 58 nM in assay [1] and 530 nM in assay [2]. This compound returned a Duration in assay [4] of 7 h. This compound returned a Max intensity in assay [5] of 6.7 turns min-1. The Total turnings in assay [3] is 1860.

For `CCCN(CCCC(=O)OC)C1CCc2c(O)cccc2C1` (stereo not drawn), the IC50 in assay [1] is 140 nM; in assay [2], 910 nM. This compound also registered a Total turnings in assay [6] of less than 150.

On to `CCCN(CCCO)C1CCc2c(O)cccc2C1` (stereo not drawn), for which the half-maximal inhibitory concentration (IC50) in assay [1] was found to be 185 nM; in assay [2], 1450 nM. The same compound returned a Duration in assay [4] of 3 h. In addition, in assay [5], the Max intensity amounted to 10.2 turns min-1. The Total turnings in assay [3] was determined as 721.

In assay [1], `CCCN(CCCNC(C)=O)C1CCc2c(O)cccc2C1` (stereo not drawn) gave an IC50 of 190 nM. Besides, the IC50 in assay [2] was 1800 nM. In addition, in assay [6], the Duration was 4 h, the Max intensity stood at 1.6 turns min-1 and the Total turnings is recorded as 159.

With `CCCN(CCCC#N)C1CCc2c(O)cccc2C1` (stereo in doubt; (-)-3) [listing 2 of 2 here], the IC50 in assay [1] came out at 37 nM; in assay [2], 370 nM.

On to `CCCN(CCCSC)C1CCc2c(O)cccc2C1` (stereo in doubt; 12) [listing 1 of 2 here], for which the IC50 in assay [1] stood at 43 nM; in assay [2], 220 nM.

Turning to `CCCN(CCCCC#N)C1CCc2c(O)cccc2C1` (stereo not drawn), the IC50 came to 91 nM in assay [1] and 1500 nM in assay [2]. The compound further displayed a Duration in assay [4] of 4 h. For the same compound, the Max intensity in assay [5] came out at 10.8 turns min-1. In assay [3], the Total turnings was 1460.

In assay [4], `CCCN(CCCC#N)C1CCc2c(O)cccc2C1` (stereo in doubt; 3) [listing 2 of 2 here] came in with a Duration of 3 h. The compound also came in with a Max intensity in assay [5] of 10.3 turns min-1. Further, the Total turnings in assay [3] was found to be 1170.

Compound `CCCN(CCCSC)C1CCc2c(O)cccc2C1` (stereo in doubt; 12) [listing 2 of 2 here] had a Duration in assay [4] of 7 h. Moreover, the Max intensity in assay [5] was determined as 9.8 turns min-1. For the same compound, the Total turnings in assay [3] was 1980.

As to `CCCN(CCCSC)C1CCc2c(O)cccc2C1` (single isomer, unassigned; (-)) [listing 2 of 2 here], the half-maximal inhibitory concentration (IC50) in assay [1] was 38 nM; in assay [2] it was 230 nM.

Turning to `CCCN(CCCN)C1CCc2c(O)cccc2C1` (stereo not drawn), the IC50 in assay [1] was 2000 nM; in assay [2], 4580 nM.

Turning to `CCCN(CCCNC(=O)N(CC)CC)C1CCc2c(O)cccc2C1` (stereo not drawn), the IC50 in assay [1] is 220 nM; in assay [2], 1300 nM.

Consider `CCCN(CCNS(=O)(=O)N(CC)CC)C1CCc2c(O)cccc2C1` (stereo not drawn), for which the IC50 in assay [1] was 41 nM. The same compound had an IC50 in assay [2] of 220 nM. Besides, in assay [6], the Duration stood at 3 h, the Max intensity came out at 7.8 turns min-1 and the Total turnings worked out at 1015.

In turn, `CCCN(CCCC(=O)NC)C1CCc2c(O)cccc2C1` (stereo not drawn) returned an IC50 in assay [1] of 38 nM. The compound also registered an IC50 in assay [2] of 825 nM. In assay [6], this compound showed a Duration of 6 h, a Max intensity of 6.4 turns min-1 and a Total turnings of 413.

The term IC50 denotes the point on the concentration scale where inhibition reaches its midpoint. A lower IC50 goes with higher potency.

Values taken from ChEMBL document CHEMBL1123289, “Structure-activity relationships of dopaminergic 5-hydroxy-2-aminotetralin derivatives with functionalized N-alkyl substituents” (J Med Chem, 1986).
